Results: ChEMBL document CHEMBL1129933, “Tyrosine kinase inhibitors. 6. Structure-activity relationships among N- and 3-substituted 2,2'-diselenobis(1H-indoles) for inhibition of protein tyrosine kinases and comparative in vitro and in vivo studies against selected sulfur congeners” (J Med Chem, 1997)

How the values were obtained:
B16 [1] = test: In vivo activity against murine B16 melanoma, net cell kill at 3.0 mg/kg ip dose for 9 days; assay type: functional, Mus musculus; conditions: route intraperitoneal
In short: (§1)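 Tumors were passaged in C57BL/6 mice; B6C3F1 mice (18-22 g, randomized) were implanted on day 0 ip with counted tumor cells or sc with fragments. Dosing was ip bolus, daily or q4h ×3 daily, by average cage weight. Vehicle was distilled H2O or 10% DMA in 50 mM lactic acid buffer, pH 4.0. Net cell kill = log reduction in tumor burden between first and last treatments.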

M5076 [2] = test: In vivo activity against murine M5076 sarcoma, net cell kill at 3.0 mg/kg ip dose at 4 hour intervals 3x per day for 9 days; assay type: functional, Mus musculus; conditions: route intraperitoneal; in short: as §1
Colon 26 [3] = test: In vivo activity against murine colon 26 tumor, net cell kill at 1.5 mg/kg ip dose for 9 days; assay type: functional, Mus musculus; conditions: route intraperitoneal
In short: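 Colon 26 was passaged in BALB/c mice; tested in CD2F1 mice (18-22 g, randomized) implanted on day 0 ip with counted cells or sc with fragments. Dosing was ip bolus, daily or q4h ×3 daily, by average cage weight. Vehicle was distilled H2O or 10% DMA in 50 mM lactic acid, pH 4.0. Net cell kill = log tumor-burden reduction between first and last treatments.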

B16 [4] = test: In vivo activity against murine B16 melanoma, percent treated/control tumor mass at 3.0 mg/kg ip dose for 9 days; assay type: functional, Mus musculus; conditions: route intraperitoneal
In short: (§2)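 Murine tumours were maintained by serial transplantation (~30 mg fragments every 2 weeks): B16 in C57BL/6 and colon 26 in BALB/c. They were tested in F1 hosts, B6C3F1 for B16 and CD2F1 for colon 26, weighing 18-22 g. Treatment was ip daily or q4h ×3 for 9 days. Weight change was the difference between mean group weights on the last and first treatment days, from life-span assays.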

Colon 26 [5] = test: In vivo activity against murine colon 26, percent treated/control tumor mass at 0.75 mg/kg ip dose at 4 hour intervals 3x a day for 9 days; assay type: functional, Mus musculus; conditions: route intraperitoneal; in short: as §2
A-431 [6] = test: In vivo activity against human A431 epidermoid xenograft, net cell kill at 10 mg/kg administered subcutaneously for 9-15 days; assay type: functional; conditions: route subcutaneous
In short: (§3)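 Nude mice (NCr nu/nu), 18-22 g, randomized, implanted sc in the right axilla with serially passaged A431 tumor fragments on day 0. Dosing was by ip bolus or continuous sc Alzet miniosmotic pump infusion, by average cage weight. Vehicle was distilled H2O or 10% DMA in 50 mM lactic acid buffer, pH 4.0, depending on compound. Net cell kill = net log reduction in tumor burden between first and last treatments.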

A-431 [7] = test: In vivo activity against human A431 epidermoid xenograft, net cell kill at 9 mg/kg administered subcutaneously for 1-27 days; assay type: functional; conditions: route subcutaneous; in short: as §3
A-431 [8] = test: In vivo activity against human A431 epidermoid xenograft, weight change after 10 mg/kg sc dose for 9-15 days; assay type: functional; conditions: route subcutaneous
In short: (§4)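 Nude mice (NCr nu/nu, 18-22 g) bearing sc A431 fragments in the right axilla (day 0) received continuous sc infusion from an Alzet miniosmotic pump implanted under ketamine-xylazine. Pumps were removed or replaced under lidocaine-epinephrine for longer therapy, in 7-day and 27-day studies. Daily dose was the maximum deliverable without significant precipitation. Weight change was taken as the maximum treatment-related loss.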

A-431 [9] = test: In vivo activity against human A431 epidermoid xenograft, weight change after 9 mg/kg sc dose for 1-27 days; assay type: functional, organism-based; design: dose 9 mg/kg; in short: as §4
C6 [10] = test: In vivo activity against C6 glioma xenograft, weight change after 5 mg/kg ip dose for 9 days; assay type: functional, organism-based; design: dose 5 mg/kg
In short: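 Nude mice (NCr nu/nu, 18-22 g) implanted sc in the right axilla with serially passaged C6 glioma fragments on day 0, randomized, and dosed ip by bolus on days 1-9 based on average cage weight. Vehicle was distilled H2O or 10% DMA in 50 mM lactic acid buffer, pH 4.0, depending on compound. Weight change was taken as the maximum treatment-related weight loss.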

B16 [11] = test: In vivo activity against murine B16 melanoma, percent treated/control tumor mass at 0.75 mg/kg ip dose at 4 hour intervals 3x a day for 9 days; assay type: functional, Mus musculus; conditions: route intraperitoneal; in short: as §2
Colon 26 [12] = test: In vivo activity against murine colon 26, weight change after 1.5 mg/kg ip dose for 9 days; assay type: functional, Mus musculus; conditions: route intraperitoneal; in short: as §2
Colon 26 [13] = test: In vivo activity against murine colon 26, weight change after 0.75 mg/kg ip dose at 4 hour intervals 3x a day for 9 days; assay type: functional, Mus musculus; conditions: route intraperitoneal; in short: as §2
MCF7 [14] = test: In vivo activity against human MCF-7 xenograft, weight change after 3.0 mg/kg ip dose at 4 hour intervals 3x a day for 5-11 days; assay type: functional, organism-based; design: dose 3 mg/kg
In short: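 MCF-7 breast carcinoma xenografts were serially passaged in nude mice (NCr nu/nu) and implanted in randomized 18-22 g mice on day 0. Dosing was ip bolus, either daily or q4h ×3 daily, with vehicle of distilled H2O or 10% DMA in 50 mM lactic acid buffer, pH 4.0. Weight change was taken as the maximum treatment-related loss.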

[15] = biological target: Platelet-derived growth factor receptor beta (Mus musculus, UniProt P05622); test: Inhibition of platelet-derived growth factor receptor (PDGFr) autophosphorylation; assay type: functional
Chain of Platelet-derived growth factor receptor beta (P05622 whole entry): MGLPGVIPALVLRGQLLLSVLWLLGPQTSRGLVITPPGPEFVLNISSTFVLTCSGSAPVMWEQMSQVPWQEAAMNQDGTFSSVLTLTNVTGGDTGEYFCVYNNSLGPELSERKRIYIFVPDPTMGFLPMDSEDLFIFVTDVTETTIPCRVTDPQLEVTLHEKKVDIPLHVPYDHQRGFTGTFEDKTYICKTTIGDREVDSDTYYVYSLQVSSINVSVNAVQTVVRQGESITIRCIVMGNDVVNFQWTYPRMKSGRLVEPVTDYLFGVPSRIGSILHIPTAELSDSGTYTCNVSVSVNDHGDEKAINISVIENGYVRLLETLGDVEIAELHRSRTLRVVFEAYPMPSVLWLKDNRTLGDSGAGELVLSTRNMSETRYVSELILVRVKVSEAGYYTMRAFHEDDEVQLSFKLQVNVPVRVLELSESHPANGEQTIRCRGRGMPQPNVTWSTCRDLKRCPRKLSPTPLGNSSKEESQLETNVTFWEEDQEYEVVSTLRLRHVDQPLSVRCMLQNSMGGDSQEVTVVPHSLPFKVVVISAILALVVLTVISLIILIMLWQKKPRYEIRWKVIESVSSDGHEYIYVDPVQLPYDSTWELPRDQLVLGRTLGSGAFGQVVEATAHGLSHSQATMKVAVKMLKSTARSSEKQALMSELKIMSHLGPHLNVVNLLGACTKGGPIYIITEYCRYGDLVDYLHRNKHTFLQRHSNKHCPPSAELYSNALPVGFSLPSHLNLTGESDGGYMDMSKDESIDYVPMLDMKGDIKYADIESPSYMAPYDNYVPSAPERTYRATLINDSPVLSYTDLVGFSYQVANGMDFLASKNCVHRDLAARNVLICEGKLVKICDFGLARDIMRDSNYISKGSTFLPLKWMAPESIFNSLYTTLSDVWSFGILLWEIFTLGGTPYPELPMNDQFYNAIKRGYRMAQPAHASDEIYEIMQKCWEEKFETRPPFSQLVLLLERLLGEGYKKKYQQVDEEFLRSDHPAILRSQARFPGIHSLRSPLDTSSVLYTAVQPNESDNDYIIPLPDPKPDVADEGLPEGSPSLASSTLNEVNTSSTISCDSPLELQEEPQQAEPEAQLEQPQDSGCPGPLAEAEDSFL
In short: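 Swiss 3T3 fibroblasts were treated 2 h with a range of compound concentrations, then stimulated 5 min with growth factor. Receptor tyrosine phosphorylation was assessed by cell extraction and western blotting.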

[16] = biological target: Fibroblast growth factor receptor (Mus musculus, UniProt P21803+Q03142+P16092+Q61851); test: Inhibition of fibroblast growth factor (bFGF)-mediated autophosphorylation of FGF-R in Swiss 3T3 mouse fibroblasts; assay type: functional
In short: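 Swiss 3T3 fibroblasts were treated 2 h with a range of compound concentrations, then stimulated for 5 min with growth factor (bFGF). Receptor tyrosine phosphorylation was read by extraction and western blotting.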

[17] = Inhibition of DNA synthesis; assay type: functional
In short: (§5)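 Log-phase cells were drug-treated for 2 h, then exposed for 2 h to 1 µM [methyl-3H]thymidine (DNA), [5-3H]uridine (RNA) or (S)-[4,5-3H]leucine (protein), each at 1 µCi/nmol. Cells were trypsinized into ice-cold 15% TCA, and precipitates were collected on glass-fibre filters, washed, and counted by scintillation.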

[18] = Inhibition of RNA synthesis; assay type: functional; in short: as §5
[19] = Inhibition of protein synthesis; assay type: functional; in short: as §5
[20] = biological target: Epidermal growth factor receptor (Mus musculus) (UniProt Q01279); test: Inhibition of epidermal growth factor receptor (EGFr) autophosphorylation
Chain of Epidermal growth factor receptor (Mus musculus) (Q01279 whole entry, looked up): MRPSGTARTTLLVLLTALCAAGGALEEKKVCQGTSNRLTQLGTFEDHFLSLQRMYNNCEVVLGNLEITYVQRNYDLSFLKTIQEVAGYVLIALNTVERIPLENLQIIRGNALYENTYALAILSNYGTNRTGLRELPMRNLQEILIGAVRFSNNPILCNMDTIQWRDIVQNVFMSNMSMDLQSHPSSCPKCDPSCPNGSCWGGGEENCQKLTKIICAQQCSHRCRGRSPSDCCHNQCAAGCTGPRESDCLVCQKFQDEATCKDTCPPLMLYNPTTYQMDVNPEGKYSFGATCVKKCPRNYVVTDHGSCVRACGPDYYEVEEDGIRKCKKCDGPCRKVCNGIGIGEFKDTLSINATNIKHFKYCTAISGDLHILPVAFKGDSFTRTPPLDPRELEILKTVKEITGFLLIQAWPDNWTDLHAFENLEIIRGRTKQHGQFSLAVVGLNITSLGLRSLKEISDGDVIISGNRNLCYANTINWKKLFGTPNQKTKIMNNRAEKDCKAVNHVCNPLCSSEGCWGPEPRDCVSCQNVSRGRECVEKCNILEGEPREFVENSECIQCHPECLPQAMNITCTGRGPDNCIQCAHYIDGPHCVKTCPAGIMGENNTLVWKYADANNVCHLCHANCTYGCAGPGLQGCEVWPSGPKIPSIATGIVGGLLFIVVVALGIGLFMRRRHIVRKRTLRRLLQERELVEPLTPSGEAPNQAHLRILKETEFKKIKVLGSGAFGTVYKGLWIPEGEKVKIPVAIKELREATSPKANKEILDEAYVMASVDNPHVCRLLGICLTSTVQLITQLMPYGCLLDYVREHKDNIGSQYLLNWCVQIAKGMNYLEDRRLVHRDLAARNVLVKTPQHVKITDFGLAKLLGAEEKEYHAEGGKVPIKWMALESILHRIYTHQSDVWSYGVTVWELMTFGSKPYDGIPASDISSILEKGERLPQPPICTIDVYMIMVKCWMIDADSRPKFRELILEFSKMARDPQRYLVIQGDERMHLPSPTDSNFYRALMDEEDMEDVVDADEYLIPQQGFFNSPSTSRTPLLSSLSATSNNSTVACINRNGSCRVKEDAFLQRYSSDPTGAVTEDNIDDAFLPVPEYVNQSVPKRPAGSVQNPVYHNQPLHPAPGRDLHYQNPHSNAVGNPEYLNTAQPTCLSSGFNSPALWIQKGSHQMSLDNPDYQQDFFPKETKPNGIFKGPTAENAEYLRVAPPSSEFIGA

C6 [21] = test: In vivo activity against C6 glioma xenograft, tumor growth delay (T-C, days) at 5 mg/kg ip dose for 9 days; conditions: route intraperitoneal
M5076 [22] = test: In vivo activity against murine M5076 sarcoma, tumor growth delay (T-C) at 3.0 mg/kg ip dose at 4 hour intervals 3x a day for 9 days; conditions: route intraperitoneal
A-431 [23] = test: In vivo activity against human A431 epidermoid xenograft, tumor growth delay (T-C) at 9 mg/kg administered subcutaneously for 1-27 days; conditions: route subcutaneous
A-431 [24] = test: In vivo activity against human A431 epidermoid xenograft, tumor growth delay (T-C) at 10 mg/kg administered subcutaneously for 9-15 days; conditions: route subcutaneous
MCF7 [25] = test: In vivo activity against human MCF-7 xenograft, tumor growth delay (T-C) at 3.0 mg/kg ip dose at 4 hour intervals 3x a day for 5-11 days; conditions: route intraperitoneal

## NC(Cc1c(SSc2[nH]c3ccccc3c2CC(N)C(=O)NCc2ccccc2)[nH]c2ccccc12)C(=O)NCc1ccccc1 (stereo not given)
B16 [1]
  Net cell kill: -1.3 log10
M5076 [2]
  Net cell kill: -0.8 log10
Colon 26 [3]
  Net cell kill: -0.3 log10
B16 [4]
  T/C: 100%
Colon 26 [5]
  T/C: 119%
A-431 [6]
  Net cell kill: -0.2 log10
A-431 [7]
  Net cell kill: -0.6 log10
A-431 [8]
  Weight change: -1.2 g
A-431 [9]
  Weight change: Weight gain
C6 [10]
  Weight change: Weight gain
B16 [11]
  T/C: 99%
Colon 26 [12]
  Weight change: 1.8 g
Colon 26 [13]
  Weight change: 0.8 g
MCF7 [14]
  Weight change: Weight gain
[15]
  IC50: 6.2 µM
[16]
  IC50: 2.3 µM
[17]
  IC50: 2.5 µM
[18]
  IC50: 2 µM
[19]
  IC50: 0.6 µM
[20]
  IC50: > 100 µM
C6 [21]
  T-C: 0 days
M5076 [22]
  T-C: 0.7 days
A-431 [23]
  T-C: 1 days
A-431 [24]
  T-C: 1.9 days
MCF7 [25]
  T-C: 1 days
